Source: PubChem (Johns Hopkins Ion Channel Center)
Kir21 block = inhibitors of mouse Kir2.1 inward-rectifier potassium channel; HEK293-Kir2.1, FluxOR thallium flux fluorescence; hits give low values; B-score at 10 µM; hit rate 0.85% among 310,000;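 active means fluorescence ratio B-score at or below minus 3 SD of library scores, with starting-brightness B-score within 2 SD, cut at about -4.2 in these data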;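 further: channel flux triggered by added potassium and thallium sulfate stimulus; B-score of peak minus minimum fluorescence over baseline after thallium stimulus; more negative B-score means stronger Kir2.1 block with less thallium influx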
KCNQ1 block = inhibitors of human KCNQ1 channel, primary screen, cell-based, thallium flux, high-throughput. CHO-K1 KCNQ1, FluxOR thallium flux fluorescence; hits give high values. B-score at 10 µM. hit rate 1.3% among 310,000;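 active means compounds whose thallium flux B-score, printed positive for inhibition, exceeds three library SD while starting fluorescence stays within three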;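 further: channel opened by potassium depolarization with thallium stimulus after 20 min compound exposure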
KCNQ1 pot = potentiators or activators of KCNQ1 channel, primary screen, cell-based, thallium flux, high-throughput; Potassium voltage-gated channel subfamily KQT member 1 (Homo sapiens), P51787; CHO-K1 KCNQ1, thallium flux FluxOR fluorescence; hits give high values; B-score at 10 µM; hit rate 0.35% among 310,000; AID 2648, 2010;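 active means fluorescence ratio B-score, a plate-corrected score, at least three library SD, with initial intensity B-score within 5 SD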
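Material: CHO-K1 cells stably expressing KCNQ1. Medium: assay buffer for compound exposure, DMSO matched across wells. Reagent: K+/Tl+ depolarizing stimulus. Compound dosing: single-concentration screen. Times: 37 °C overnight plating, 90-min dark dye load, 20-min compound pretreatment. Technique: FluxOR Tl+ flux fluorescence.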
KCNK9 block = KCNK9 potassium channel inhibitors, primary screen, HEK293 cells, thallium flux. FluxOR thallium flux fluorescence; hits give low values. B-score at 10 µM. hit rate 1.2% among 310,000. AID 488922, 2010;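 active means ratio B-score over 3 SD below the library mean, with starting fluorescence within 5 SD of its mean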;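 further: negative B-score means less thallium flux so channel inhibition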
hERG protect = hERG rescue from dofetilide block, primary screen, cell-based, CHO-hERG, FluxOR thallium flux, dofetilide IC70; dofetilide IC70 present; activation (rescue from dofetilide block), less the hit threshold, % at 10 µM; hit rate 0.51% among 310,000;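 active means activation above the mean of controls blocked by dofetilide plus 5 SD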;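 further: thallium influx through hERG after potassium depolarization seen as dye fluorescence rise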
KCNK3 block = human KCNK3 channel inhibitors, primary screen, CHO cells, FluxOR thallium flux, B-score; Potassium channel subfamily K member 3 (Homo sapiens), O14649; FluxOR fluorescence; hits give low values; B-score at 10 µM; hit rate 0.84% among 340,000; AID 602410, 2012;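 active means B-score under library mean minus 4 SD, starting fluorescence ratio at most library mean plus 5 SD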;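 further: more negative B-score means stronger inhibition of thallium flux through KCNK3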
Target sequence (O14649 whole entry, looked up): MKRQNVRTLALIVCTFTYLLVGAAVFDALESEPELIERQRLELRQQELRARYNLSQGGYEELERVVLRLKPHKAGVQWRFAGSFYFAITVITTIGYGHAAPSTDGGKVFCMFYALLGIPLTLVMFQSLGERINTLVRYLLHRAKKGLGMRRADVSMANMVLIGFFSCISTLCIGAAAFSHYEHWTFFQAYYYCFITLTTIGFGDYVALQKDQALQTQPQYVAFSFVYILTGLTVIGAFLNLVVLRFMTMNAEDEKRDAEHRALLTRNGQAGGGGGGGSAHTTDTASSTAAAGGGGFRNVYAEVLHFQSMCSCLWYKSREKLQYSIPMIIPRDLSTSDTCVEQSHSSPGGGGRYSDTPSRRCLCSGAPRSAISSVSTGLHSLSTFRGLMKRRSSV
KCNK3 confirm = retest of human KCNK3 channel inhibitors, confirmation, CHO cells, FluxOR thallium flux, triplicate. shares compounds with KCNK3 block. FluxOR fluorescence; 0% buffer, 100% carvedilol maximal block. ratio percent of control, % at 10 µM. hit rate 99% among 2,400;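 active means ratio percent of control, averaged over triplicates, above buffer control mean plus 5 SD, cut at about 64% in these data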;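 further: ratio is the fluorescence rise from min to max over baseline after thallium stimulus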
KCNK3 uninduced = thallium flux inhibition in non-induced cells, primary screen, counter-screen for KCNK3 inhibitor project, cell-based, non-induced KCNK3 line, FluxOR thallium, triplicate | hit rate 40% among 2,400 | AID 651747, 2012 | thallium flux ratio (lower = more inhibition) at 10 µM | non-induced KCNK3 parental cells; hits give low values | shares compounds with KCNK3 block;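 active means thallium flux ratio, averaged over three wells, more than 5 SD below the buffer control mean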;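 further: host cells are CHO cells without KCNK3 induction; ratio is peak minus trough fluorescence over baseline then normalized to buffer controls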
Active calls of the source: *; i = inactive; . = not tested or not shown. The list is not random: actives were taken first. Their share in the collection is about 3.7%.

SMILES	Kir21 block	KCNQ1 block	KCNQ1 pot	KCNK9 block	hERG protect	KCNK3 block	KCNK3 confirm	KCNK3 uninduced
COc1ccc(NC(=O)C2CCCN(CCCc3ccccc3)C2)cc1OCC(C)C (stereo unspecified)	-0.8	i	i	i	-10.4	-9.78*	98.7*	i
Cc1ccc(CNC(=O)c2cn(C)c(=O)c3c2c2ccccc2n3C)o1	0.03	i	i	i	-9.0	i	.	.
CSc1cccc(NC(=O)CSc2ncccc2C(=O)Oc2cccc([N+](=O)[O-])c2)c1	0.49	i	i	i	-5.9	i	.	.
COc1ccc(Br)cc1C(=O)Nc1ccccc1N1CCCC1	0.16	i	i	i	-11.5	-9.84*	111.0*	0.147*
CN(CC(=O)Nc1ccccc1Cl)C(=O)COC(=O)C1=COCCO1	-0.63	i	i	i	-4.6	i	.	.
COc1cc(-c2cc(C(=O)Nc3ccccc3N3CCOCC3)c3ccccc3n2)cc(OC)c1OC	1.3	6*	i	i	-11.7	-9.01*	102.0*	0.158*
Cc1ccccc1OCC(O)Cn1c2ccccc2c2ccccc21 (stereo unspecified)	-1.23	i	i	-6.68*	-5.3	-9.69*	131.3*	0.13*
CCCCn1nc(NC(=O)c2cccs2)c2cc3ccccc3nc21	0.29	i	i	i	-30.3	-9.53*	117.7*	0.14*
CC(C)CNC(=O)c1cc2nc3c(c(C(F)(F)F)n2n1)CCc1ccccc1-3	1.12	i	i	i	1.2	-16.8*	56.3*	i
COc1ccccc1NC(=O)c1ccc(-c2nn(C)c(=O)c3ccccc23)cc1	0.16	i	i	i	-19.0	-9.94*	96.0*	i
CCN(CC)CCCNC(=O)C1c2ccccc2Oc2ccccc21	-2.18	i	i	i	-9.4	i	.	.
CCOC(=O)C1=C(C)N=c2s/c(=C/c3cccc([N+](=O)[O-])c3O)c(=O)n2C1c1ccccc1 (stereo unspecified)	1.15	13*	i	i	-27.5	-12.2*	124.0*	0.103*
CCOC(=O)c1ccc(NC2c3ccccc3C(=O)N2c2cccnc2)cc1 (stereo unspecified)	-2.14	i	i	i	-11.7	-9.71*	112.0*	i
CCC(=O)Nc1ccccc1C(=O)OCc1ccc(C(=O)c2ccccc2)cc1	1.53	i	i	i	-13.9	-9.26*	98.3*	i
N#Cc1nc(-c2ccco2)oc1N1CCN(c2ccccc2)CC1	-0.09	i	i	i	-5.0	-10.6*	119.0*	i
C=C(C)CSc1nc(N)cc(=O)[nH]1	-0.07	i	i	i	-1.5	-21.1*	67.0*	i
COc1ccccc1OCC(=O)/C=C1/N(C)c2ccccc2C1(C)C	-1.99	i	i	i	-22.5	i	.	.
C#CCN(C)Cc1ccccc1	-0.1	i	i	i	-8.6	i	.	.
CN(C)c1ccc(NC(=O)Cc2ccccc2)c2ccccc12	-0.35	i	i	i	-1.9	i	.	.
O=C(O)c1ccc(CSc2nc3ccccc3c(=O)n2-c2ccccc2)cc1	0.57	i	i	i	-4.3	i	.	.
